The text below walks through data of ChEMBL document CHEMBL4765234 (J Med Chem, 2016).

The nature of series [1]: AUC in hyperglycemic Balb/c mouse plasma at […] measured upto 60 mins. Format: ADME, organism-based.
The nature of series [2]: Apparent volume of distribution in type 2 diabetic mellitus human at 1080 mg, po administered as single dose. The following applies: in vivo, read-out: Vz/F. Format: ADME, organism-based. Put shortly: (§1)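 Type 2 diabetic subjects each received a single oral dose. Plasma drug levels were followed over time. Parameters were derived by noncompartmental analysis and reported as geometric means with CV%. CL/F is apparent total clearance and Vz/F is apparent terminal-phase volume.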

Series [3] in a line: Cmax in mouse plasma at 3 mg/kg, po or 1 mg/kg, iv by LC/MS/MS analysis. It is filed as ADME, organism-based. Also on record: dose 3 mg/kg. The method, boiled down: (§2)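 Mice, rats and beagle dogs were dosed. Blood was collected into EDTA at set time points and processed to plasma for LC/MS/MS bioanalysis. Parameters were derived by noncompartmental analysis.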
Series [4] is described as follows: Cmax in type 2 diabetic mellitus human at 1080 mg, po administered as single dose. The following applies: in vivo. Format: ADME, organism-based. Also on record: route oral, dose 1080 mg. The method, boiled down: as §1
Series [5] is described as follows: Volume of distribution at steady state in dog at 3 mg/kg, po or 1 mg/kg, iv by LC/MS/MS analysis. It is filed as ADME, organism-based, Canis lupus familiaris. Particulars: in vivo, read-out: Vdss; call rule not given here. The method, boiled down: (§3)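 Dosed to mice, rats or beagle dogs. Blood collected at selected time points with EDTA anticoagulant, processed to plasma and analysed by LC/MS/MS. Parameters obtained by noncompartmental analysis.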

Series [6] in a line: Drug metabolism in dog plasma assessed as metabolite formation by LC-MS/MS analysis. It is filed as ADME, cell-free, Canis lupus familiaris.
Series [7] can be described thus: Half-life in dog at 3 mg/kg, po or 1 mg/kg, iv by LC/MS/MS analysis. Format: ADME, organism-based, Canis lupus familiaris. Particulars: in vivo. Put shortly:
as §3

The nature of series [8]: Cmax in type 2 diabetic mellitus human at 270 mg, po administered as single dose. Format: ADME, organism-based. Further details: route oral, dose 270 mg. The following applies: in vivo. The method, boiled down: as §1
Series [9] in a line: Elimination half-life in dog plasma at 3 mg/kg, po or 1 mg/kg, iv by LC/MS/MS analysis. Format: ADME, organism-based, Canis lupus familiaris. The method, boiled down:
as §3

Series [10] is described as follows: Clearance in human hepatocytes by LC-MS/MS analysis. It is filed as ADME, cell-based, Hepatocyte.
A short description of series [11]: Drug metabolism in dog urine assessed as metabolite formation by LC-MS/MS analysis. It is filed as ADME, tissue-based, Canis lupus familiaris.
Series [12] in a line: Tmax in rat at 3 mg/kg, po or 1 mg/kg, iv by LC/MS/MS analysis. Format: ADME, organism-based. Particulars: in vivo. The method, boiled down:
as §3

Series [13] can be described thus: Apparent volume of distribution in type 2 diabetic mellitus human at 270 mg, po administered as single dose. The following applies: in vivo, read-out: Vz/F. It is filed as ADME, organism-based. The method, boiled down: as §1
Series [14] is described as follows: Drug metabolism in dog plasma assessed as conjugation with glucuronide metabolite formation by LC-MS/MS analysis. Format: ADME, cell-free, Canis lupus familiaris.
Series [15] in a line: Volume of distribution at steady state in rat at 3 mg/kg, po or 1 mg/kg, iv by LC/MS/MS analysis. Particulars: in vivo, read-out: Vdss. Format: ADME, organism-based. Put shortly: as §3
Series [16] can be described thus: Oral bioavailability in dog at 3 mg/kg by LC/MS/MS analysis. It is filed as ADME, organism-based, Canis lupus familiaris. The following applies: in vivo. The method, boiled down:
as §3

Series [17] in a line: Volume of distribution at steady state in mouse at 3 mg/kg, po or 1 mg/kg, iv by LC/MS/MS analysis. Format: ADME, organism-based. Particulars: in vivo, read-out: Vdss. Put shortly: as §3
Series [18] is described as follows: Tmax in type 2 diabetic mellitus human at 540 mg, po administered as single dose. It is filed as ADME, organism-based. The following applies: in vivo. Put shortly: (§4)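 Single oral dose given to type 2 diabetic subjects; plasma drug levels followed over time. Cmax, Tmax, terminal half-life, AUC(0−∞), CL/F and Vz/F obtained by noncompartmental analysis and reported as geometric means with CV%.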

Series [19] is described as follows: Cmax in dog plasma at 3 mg/kg, po or 1 mg/kg, iv by LC/MS/MS analysis. It is filed as ADME, organism-based, Canis lupus familiaris. Further details: dose 3 mg/kg. Put shortly:
as §2

A short description of series [20]: AUC in hyperglycemic Balb/c mouse plasma at 5 mg/kg measured upto 60 mins. Format: ADME, organism-based. Further details: dose 5 mg/kg, time <=60.
A short description of series [21]: Half life in type 2 diabetic mellitus human at 540 mg, po administered as single dose. The following applies: in vivo. Format: ADME, organism-based.
A short description of series [22]: Tmax in type 2 diabetic mellitus human at 1080 mg, po administered as single dose. It is filed as ADME, organism-based. Particulars: in vivo. Put shortly: as §4
The nature of series [23]: Apparent clearance in type 2 diabetic mellitus human at 540 mg, po administered as single dose. It is filed as ADME, organism-based. The following applies: in vivo. The method, boiled down: as §1
The nature of series [24]: Tmax in mouse at 3 mg/kg, po or 1 mg/kg, iv by LC/MS/MS analysis. Format: ADME, organism-based. Particulars: in vivo. The method, boiled down:
as §3

Series [25] is described as follows: AUC ( 0 to infinity) in type 2 diabetic mellitus human at 540 mg, po administered as single dose. Further details: route oral, time infinity, dose 540 mg. It is filed as ADME, organism-based. Particulars: in vivo. Put shortly:
as §1

Series [26] has as its target Free fatty acid receptor 1 (Homo sapiens, UniProt O14842). The series can be described thus: Displacement of [3H]-(S)-2-(6-((2',6'-dimethyl-4'-(3-(methylsulfonyl)propoxy)biphenyl-3-yl)methoxy)-2,3-dihydrobenzofuran-3-yl)acetic acid from human recombinant full-length GPR40 expressed in human HEK293 cell membrane assessed as Koff rate measured after 2 hrs by radioligand competitive assay. Format: cell membranes. Particulars: filed as agonist. Background: Displacement assays read how much labelled ligand stays bound in the presence of the test substance.

The nature of series [27]: Drug metabolism in rat hepatocytes assessed as taurine metabolite formation by LC-MS/MS analysis. It is filed as ADME, cell-based, Hepatocyte.
Series [28] in a line: Drug metabolism in human hepatocytes assessed as N-dealkylation by LC-MS/MS analysis. Format: ADME, cell-based, Hepatocyte.
Series [29] can be described thus: Drug distribution in C57BL/6 mouse plasma at 3 microg/kg, iv administered as single dose observed at 20 to 40 mins by LC-MS/MS analysis. Format: ADME, organism-based. The following applies: in vivo, 0.003 mg/kg, time 20-40 min, dose 3 µg/kg. The method, boiled down:
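Tracer microdose study in fed male C57BL/6 mice: single 3 μg/kg IV dose in 25% HP-BCD. Mice were killed by cervical dislocation, and spleen, ascending colon, skeletal muscle and plasma were sampled at 20 and 40 min.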

Series [30] in a line: Drug metabolism in dog hepatocytes assessed as N-dealkylation by LC-MS/MS analysis. Format: ADME, cell-based, Canis lupus familiaris, Hepatocyte.
Series [31] in a line: Half-life in mouse at 10 mg/kg, po or 1 mg/kg, iv by LC/MS/MS analysis. Format: ADME, organism-based. The following applies: in vivo. Put shortly: (§5)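 Mice, rats and beagle dogs dosed; blood drawn at set times into EDTA, processed to plasma and assayed by LC/MS/MS. Parameters (clearance, Vdss, terminal half-life, Cmax, Tmax, oral bioavailability) derived by noncompartmental analysis.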

The nature of series [32]: Oral bioavailability in dog at 5 mg/kg by LC/MS/MS analysis. It is filed as ADME, organism-based, Canis lupus familiaris. Particulars: in vivo. The method, boiled down:
as §5

A short description of series [33]: Oral bioavailability in mouse at 10 mg/kg by LC/MS/MS analysis. Format: ADME, organism-based. Particulars: in vivo. The method, boiled down:
as §5

The nature of series [34]: Drug metabolism in dog plasma assessed as O-dealkylation metabolite formation by LC-MS/MS analysis. It is filed as ADME, cell-free, Canis lupus familiaris.
A short description of series [35]: Drug metabolism in dog hepatocytes assessed as O-dealkylation by measuring 4-((2,3-dihydrospiro[indene-1,4'-piperidine]-1'-yl)methyl)benzoic acid metabolite formation by LC-MS/MS analysis. It is filed as ADME, cell-based, Canis lupus familiaris, Hepatocyte.
A short description of series [36]: Elimination half-life in mouse plasma at 10 mg/kg, po or 1 mg/kg, iv by LC/MS/MS analysis. The following applies: read-out: beta t1/2 (converted).
A short description of series [37]: Volume of distribution at steady state in rat at 10 mg/kg, po or 3 mg/kg, iv by LC/MS/MS analysis. Format: ADME, organism-based. The following applies: in vivo, read-out: Vdss. Put shortly: as §5
The nature of series [38]: Half-life in dog at 5 mg/kg, po or 1 mg/kg, iv by LC/MS/MS analysis. Format: ADME, organism-based, Canis lupus familiaris. The following applies: in vivo. The method, boiled down:
as §5

Series [39] in a line: AUC in hyperglycemic Balb/c mouse plasma at 5.6 mg/kg measured upto 60 mins. Format: ADME, organism-based. Further details: dose 5.6 mg/kg, time <=60.
Series [40] in a line: Drug metabolism in mouse hepatocytes assessed as N-dealkylation by LC-MS/MS analysis. It is filed as ADME, cell-based, Hepatocyte.
Series [41] is described as follows: Drug metabolism in mouse hepatocytes assessed as oxidation by LC-MS/MS analysis. It is filed as ADME, cell-based, Hepatocyte.

Sequence of Free fatty acid receptor 1 (O14842 whole entry): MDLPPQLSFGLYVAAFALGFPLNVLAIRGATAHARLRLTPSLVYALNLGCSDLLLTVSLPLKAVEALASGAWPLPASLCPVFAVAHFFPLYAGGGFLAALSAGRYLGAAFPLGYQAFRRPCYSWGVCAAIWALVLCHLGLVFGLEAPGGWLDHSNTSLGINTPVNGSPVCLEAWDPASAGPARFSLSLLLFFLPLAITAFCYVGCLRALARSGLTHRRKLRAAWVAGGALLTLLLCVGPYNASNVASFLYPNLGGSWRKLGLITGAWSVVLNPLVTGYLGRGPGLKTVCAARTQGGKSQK

The term AUC denotes the area under the concentration-time curve, a measure of exposure. A lower AUC goes with low exposure. On to `CC#C[C@@H](CC(=O)O)c1ccc(OCc2ccc(CN3CCC4(CC3)CN(C)c3ccccc34)cc2)cc1`, for which the AUC at 1 h in [1] worked out at 1030 ng·h/mL.
For orientation: Cmax means the peak of the concentration-time curve. For orientation: Tmax means the time at which the peak concentration occurs. What is called bioavailability is the share of a dose that reaches the circulation, judged against a reference dose that is usually intravenous. A higher bioavailability goes with much systemic uptake. What is called CL/F is clearance divided by bioavailability, as obtained after extravascular dosing. The term AUC(0-inf) denotes the area under the concentration-time curve extrapolated to infinity. Higher therefore signals high exposure. Regarding `CC#C[C@@H](CC(=O)O)c1ccc(OCc2ccc(CN3CCCc4cccc(OC)c43)s2)cc1`, the Vd/F in series [2] came out at 358 L; in series [13] it was 244 L. Besides, the Cmax in series [3] is 552 ng/mL; in series [4] it was 7950 ng/mL; in series [8] it was 2000 ng/mL; in series [19] it was 2290 ng/mL. For the same molecule, the Vd amounted to 1 L/kg in series [5], 1.2 L/kg in [15] and 3.9 L/kg in [17]. Besides, the Drug metabolism entry is on record as “Metabolite_Detected” in [6], “Metabolite_Notdetected” in series [11] and “Metabolite_Detected” in [14]. Also, the half-life in series [7] was 4.4 h; in series [9], 4.4 h; in series [21], 14.5 h. The CLH in series [10] amounted to 0.17 h⁻¹. For the same molecule, the Tmax in series [12] worked out at 0.6 h; in series [18] it was 4 h; in [22], 4 h; in series [24] it was 1 h. The bioavailability in series [16] worked out at 55%. The molecule further had an AUC at 1 h in series [20] of 4930 ng·h/mL. Also, the CL/F in series [23] was 217 mL/min. The same molecule returned an AUC(0-inf) in series [25] of 41400 ng·h/mL.
With `O=C(O)CCc1ccc(OCc2ccc(CN3CCC4(C=Cc5ccccc54)CC3)cc2)cc1F`, the K in series [26] was 0.0866 min⁻¹.
In the case of `CC#C[C@@H](CC(=O)O)c1ccc(OCc2ccc(CN3CCC4(C=Cc5ccccc54)CC3)s2)cc1`, the Drug metabolism result in series [27], in series [28] and in series [30] was “Metabolite_Detected” throughout. Also, the Drug uptake result in series [29] is listed as “Active”.
Turning to `CC#C[C@@H](CC(=O)O)c1ccc(OCc2ccc(CN3CCC4(C=Cc5ccccc54)CC3)cc2)cc1` [LY2881835], the half-life in series [31] is 2.1 h; in series [36] it was 2 h; in series [38] it was 5.05 h. Further, the bioavailability in series [32] was 74%; in series [33], 64%. Also, the Drug metabolism entry in [34] and in series [35] was “Metabolite_Detected” throughout. The K in series [26] is 0.00822 min⁻¹. Also, the Vd in [37] stood at 0.4 L/kg.
`CC#C[C@@H](CC(=O)O)c1ccc(OCc2ccc(CN3CCC4(CCc5ccccc54)CC3)s2)cc1`: the AUC at 1 h in series [39] was 898 ng·h/mL. In addition, the Cmax turned out to be 184 ng/mL in series [3] and 1100 ng/mL in [19]. For the same molecule, the Drug metabolism entry in series [27] was “Metabolite_Detected”; in [28] it was “Metabolite_Detected”; in [40], “Metabolite_Detected”; in series [6], “Metabolite_Notdetected”; in series [41] it was “Metabolite_Detected”; in [30], “Metabolite_Detected”. Further, the Vd is 0.2 L/kg in [5], 0.8 L/kg in series [15] and 1.6 L/kg in [17]. The half-life in series [7] and in series [9] was 3.8 h each time. In series [10], this molecule displayed a CLH of 0.23 h⁻¹. Also, the Tmax came out at 0.5 h in series [12] and 2 h in series [24]. In series [16], this molecule gave a bioavailability of 17%.
